Test results taken from ChEMBL document CHEMBL4000142, “Probing the carboxyester side chain in controlled deactivation (-)-δ(8)-tetrahydrocannabinols” (J Med Chem, 2015).
The source made the active and inactive calls. The calls are words filed in the database; no cut-off is given here.

Legend:
Cannabinoid receptor 2 [1] = target: Cannabinoid receptor 2 (Homo sapiens, UniProt P34972); experiment: Displacement of [3H]CP-55,940 from human CB2 receptor expressed in HEK293 cells by scintillation counting method; format: cell-based
Sequence of Cannabinoid receptor 2 (Homo sapiens, UniProt P34972) (P34972 whole entry): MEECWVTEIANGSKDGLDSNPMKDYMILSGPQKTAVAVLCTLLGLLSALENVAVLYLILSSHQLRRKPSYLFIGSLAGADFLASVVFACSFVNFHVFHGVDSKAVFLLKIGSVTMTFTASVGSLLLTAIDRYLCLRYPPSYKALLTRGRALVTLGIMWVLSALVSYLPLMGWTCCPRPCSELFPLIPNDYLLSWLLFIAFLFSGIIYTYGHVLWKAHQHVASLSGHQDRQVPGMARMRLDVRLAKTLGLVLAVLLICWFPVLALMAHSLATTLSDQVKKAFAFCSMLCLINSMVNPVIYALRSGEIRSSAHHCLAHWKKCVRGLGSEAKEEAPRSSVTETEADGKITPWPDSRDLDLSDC
How it was run: (§1)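 Competition binding against [3H]CP-55,940. Membranes from rat brain (CB1) or from HEK293 cells expressing mouse or human CB2. IC50 from nonlinear regression, converted to Ki. Each experiment run in triplicate; Ki is the mean of three independent experiments.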

[2] = Metabolic stability in mouse plasma assessed as esterase-mediated compound hydrolysis by measuring compound half life by HPLC analysis; format: ADME
How it was run: (§2)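 Compounds at 200 μM in mouse plasma, 37 °C, shaken at 100 rpm. Samples taken over time, diluted 1:4 in acetonitrile and centrifuged. Supernatant analysed by C18 reverse-phase HPLC with an acetonitrile/acidified water gradient and UV detection (204 and 230 nm). Half-life from exponential decay fit.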

Cannabinoid receptor 1 [3] = target: T1, Cannabinoid receptor 1 (Rattus norvegicus, UniProt P20272); experiment: Agonist activity at CB1 receptor in rat brain membranes assessed as reduction in forskolin-stimulated cAMP level measured from 3 data points after 30 mins; format: functional, cell membranes, Membrane
T1 sequence (P20272 whole entry): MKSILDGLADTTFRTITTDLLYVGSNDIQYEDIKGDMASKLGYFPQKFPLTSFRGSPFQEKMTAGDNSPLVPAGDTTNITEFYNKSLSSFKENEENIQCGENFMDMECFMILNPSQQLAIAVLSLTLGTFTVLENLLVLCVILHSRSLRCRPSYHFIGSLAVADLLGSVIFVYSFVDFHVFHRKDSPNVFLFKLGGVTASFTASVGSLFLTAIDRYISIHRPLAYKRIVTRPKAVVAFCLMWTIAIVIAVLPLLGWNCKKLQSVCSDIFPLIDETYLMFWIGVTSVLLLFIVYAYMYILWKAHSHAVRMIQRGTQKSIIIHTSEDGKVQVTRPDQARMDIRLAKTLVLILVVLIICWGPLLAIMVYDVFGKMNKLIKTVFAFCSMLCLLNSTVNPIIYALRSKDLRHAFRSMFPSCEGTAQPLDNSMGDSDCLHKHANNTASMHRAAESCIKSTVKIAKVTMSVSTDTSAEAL

Rattus norvegicus [4] = experiment: Hypothermic activity in sc dosed Sprague-Dawley rat measured over 6 hrs post dose; format: functional
Rattus norvegicus [5] = experiment: Hypothermic activity in sc dosed Sprague-Dawley rat assessed as reduction in body temperature at 0.3 mg/kg, sc measured after 12 hrs post dose relative to baseline; format: functional, organism-based
Cannabinoid receptor 2 [6] = target: Cannabinoid receptor 2 (Mus musculus, UniProt P47936); experiment: Displacement of [3H]CP-55,940 from mouse CB2 receptor expressed in HEK293 cells by scintillation counting method; format: cell-based; how it was run: as §1
Sequence of Cannabinoid receptor 2 (Mus musculus, UniProt P47936) (P47936 whole entry): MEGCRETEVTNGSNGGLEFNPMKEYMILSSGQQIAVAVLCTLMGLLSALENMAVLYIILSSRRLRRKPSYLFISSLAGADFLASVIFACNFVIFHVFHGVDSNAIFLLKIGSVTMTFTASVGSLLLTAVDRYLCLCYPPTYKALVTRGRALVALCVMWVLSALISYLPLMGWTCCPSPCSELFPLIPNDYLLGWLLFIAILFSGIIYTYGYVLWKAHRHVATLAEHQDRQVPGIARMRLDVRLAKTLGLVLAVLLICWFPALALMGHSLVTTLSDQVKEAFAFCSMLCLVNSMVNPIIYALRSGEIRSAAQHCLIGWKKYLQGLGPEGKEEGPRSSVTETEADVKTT

Cannabinoid receptor 1 [7] = target: T1, Cannabinoid receptor 1; experiment: Displacement of [3H]CP-55,940 from CB1 receptor in rat brain membranes by scintillation counting method; format: cell membranes, Membrane; how it was run: as §1
[8] = Metabolic stability in mouse plasma assessed as esterase-mediated compound hydrolysis measured within 5 hrs by HPLC analysis; format: ADME; how it was run: as §2
Cannabinoid receptor 1 [9] = target: T1, Cannabinoid receptor 1; experiment: Agonist activity at CB1 receptor in rat brain membranes assessed as reduction in forskolin-stimulated cAMP level measured from 8 data points after 30 mins; format: functional, cell membranes, Membrane
[10] = target: Cannabinoid receptor 1 (Rattus norvegicus) (UniProt P20272); experiment: Agonist activity at CB1 receptor in rat brain membranes assessed as reduction in forskolin-stimulated cAMP level after 30 mins relative to CP-55,940; format: functional, cell membranes; conditions: Membrane
Sequence of Cannabinoid receptor 1 (Rattus norvegicus) (P20272 whole entry): as the sequence (P20272 whole entry) above

Rattus norvegicus [11] = experiment: Hypothermic activity in sc dosed Sprague-Dawley rat assessed as reduction in body temperature at 0.1 mg/kg, sc measured over 6 hrs post dose relative to baseline; format: functional, organism-based
Rattus norvegicus [12] = experiment: Hypothermic activity in sc dosed Sprague-Dawley rat assessed as reduction in body temperature at 0.03 mg/kg, sc measured after 3 hrs post dose relative to baseline; format: functional, organism-based
Rattus norvegicus [13] = experiment: Hypothermic activity in sc dosed Sprague-Dawley rat assessed as reduction in body temperature at 0.03 mg/kg, sc measured after 6 hrs post dose relative to baseline; format: functional, organism-based

Row | SMILES | Ki (Cannabinoid receptor 2 [1]) | t1/2 [2] | EC50 (Cannabinoid receptor 1 [3]) | Ki (Cannabinoid receptor 2 [6]) | further results
1 | CC1=CC[C@@H]2[C@@H](C1)c1c(O)cc(C(C)(C)C(=O)OCCCBr)cc1OC2(C)C | 0.7 nM |  |  |  | 
2 | CCCCOC(=O)C(C)(C)c1cc(O)c2c(c1)OC(C)(C)[C@@H]1CC=C(C)C[C@@H]21 |  | 12.4 min | < 1 nM |  | ED50 (Rattus norvegicus [4]): 0.37 mg/kg; Activity (Rattus norvegicus [5]): Active
3 | COC(=O)C(C)(C)c1cc(O)c2c(c1)OC(C)(C)[C@@H]1CC=C(C)C[C@@H]21 | 34.5 nM |  |  | 36.9 nM | 
4 | CCCCOC(=O)Cc1cc(O)c2c(c1)OC(C)(C)[C@@H]1CC=C(C)C[C@@H]21 |  | 0.7 min |  |  | 
5 | CCCSC(=O)C(C)(C)c1cc(O)c2c(c1)OC(C)(C)[C@@H]1CC=C(C)C[C@@H]21 | 0.7 nM | 312 min |  | 0.8 nM | Ki (Cannabinoid receptor 1 [7]): 0.5 nM
6 | CC1=CC[C@@H]2[C@@H](C1)c1c(O)cc(C(C)(C)C(=O)OCCCCCBr)cc1OC2(C)C | 0.6 nM |  |  | 1.1 nM | Ki (Cannabinoid receptor 1 [7]): 1.2 nM
7 | CC1=CC[C@@H]2[C@@H](C1)c1c(O)cc(C(C)(C)C(=O)OCCCCC#N)cc1OC2(C)C | 0.9 nM | 40.4 min | 1 to 10 nM | 0.1 nM | 
8 | CC1=CC[C@@H]2[C@@H](C1)c1c(O)cc(C3(C(=O)OCCCCC#N)CCC3)cc1OC2(C)C |  | 115 min | 1 to 10 nM |  | 
9 | CC1=CC[C@@H]2[C@@H](C1)c1c(O)cc(C3(C(=O)OCCCCBr)CCC3)cc1OC2(C)C |  | 47.9 min |  |  | 
10 | CCCCC(=O)OCC(C)(C)c1cc(O)c2c(c1)OC(C)(C)[C@@H]1CC=C(C)C[C@@H]21 | 1 nM | 9.5 min |  | 1.2 nM | Ki (Cannabinoid receptor 1 [7]): 0.5 nM
11 | CCCCOC(=O)C1(c2cc(O)c3c(c2)OC(C)(C)[C@@H]2CC=C(C)C[C@@H]32)CCC1 |  | 36.3 min | < 1 nM |  | 
12 | CC1=CC[C@@H]2[C@@H](C1)c1c(O)cc(C(C)(C)C(=O)OCCCCBr)cc1OC2(C)C | 0.8 nM | 12.9 min |  | 0.9 nM | Ki (Cannabinoid receptor 1 [7]): 1.2 nM
13 | CCOC(=O)C(C)(C)c1cc(O)c2c(c1)OC(C)(C)[C@@H]1CC=C(C)C[C@@H]21 |  |  | 1 to 10 nM |  | 
14 | CC1=CC[C@@H]2[C@@H](C1)c1c(O)cc(C(C)(C)C(=O)OCCBr)cc1OC2(C)C | 2.9 nM |  |  |  | Ki (Cannabinoid receptor 1 [7]): 7.7 nM
15 | CC1=CC[C@@H]2[C@@H](C1)c1c(O)cc(C(C)(C)C(=O)OCCCn3ccnc3)cc1OC2(C)C | 1.3 nM | 271 min | 1 to 10 nM | 2.1 nM | 
16 | CC1=CC[C@@H]2[C@@H](C1)c1c(O)cc(CC(=O)OCCCCBr)cc1OC2(C)C |  | 1.7 min |  |  | 
17 | CC1=CC[C@@H]2[C@@H](C1)c1c(O)cc(C(C)(C)C(=O)OCCCCn3ccnc3)cc1OC2(C)C | 7.7 nM | 392 min |  | 8.2 nM | 
18 | CCCCCNC(=O)C(C)(C)c1cc(O)c2c(c1)OC(C)(C)[C@@H]1CC=C(C)C[C@@H]21 |  |  | 1 to 10 nM |  | Stability [8]: Stable
19 | CC1=CC[C@@H]2[C@@H](C1)c1c(O)cc(C(C)(C)CO)cc1OC2(C)C | > 10000 nM |  |  | > 10000 nM | 
20 | CC1=CC[C@@H]2[C@@H](C1)c1c(O)cc(C(C)(C)C(=O)OCCCC#N)cc1OC2(C)C |  | 46.5 min | < 1 nM | 0.8 nM | EC50 (Cannabinoid receptor 1 [9]): 0.9 nM; Emax [10]: 89%; Activity (Rattus norvegicus [4]): Dose-dependent effect; ED50 (Rattus norvegicus [4]): 0.034 mg/kg; deltaT (Rattus norvegicus [11]): < 4.5 °C; deltaT (Rattus norvegicus [12]): 2 °C; Activity (Rattus norvegicus [13]): inactive
21 | CC1=CC[C@@H]2[C@@H](C1)c1c(O)cc(CC(=O)OCCCCC#N)cc1OC2(C)C |  | 3.2 min | 10 to 100 nM |  | 
